Two molecules from ChEMBL document CHEMBL3867440, “Hernandezine, a Bisbenzylisoquinoline Alkaloid with Selective Inhibitory Activity against Multidrug-Resistance-Linked ATP-Binding Cassette Drug Transporter ABCB1” (J Nat Prod, 2016) can be followed below.

One data set relates to HEK293. As to the kind of experiment: Inhibition of human wild-type ABCG2 transfected in HEK293 cells assessed as potentiation of mitoxantrone-induced cytotoxicity by measuring mitoxantrone resistance ratio at 3000 nM after 72 hrs by CCK8 assay relative to parental HEK293 cells. Background: Tetrazolium assays rely on reduction of a dye to a coloured formazan, in cell work by metabolically active cells.

The test system of data set [1] is KB-V1. As to the kind of experiment: Induction of apoptosis in human KBV1 cells assessed as viable cells at 1 uM after 48 hrs by Annexin V-FITC/propidium iodide staining based FACS analysis (reference value: 86.1%). Type of data set: functional. Particulars: KB-V1, 48 h, read-out: Activity. For orientation: Flow cytometry measures light scatter and fluorescence of single cells or particles in a stream.

Data set [2] deals with T1, ATP-dependent translocase ABCB1 (Homo sapiens, UniProt P08183). The data set can be described thus: Inhibition of ABCB1 in human NCI-ADR-RES cells assessed as potentiation of colchicine-induced cytotoxicity by measuring colchicine resistance ratio at 1000 nM after 72 hrs by MTT assay relative to parental OVCAR8 cells (reference value: 59). The data set is classed as cell-based. Particulars: ovcar-8, 72 h, 1 µM. An outline of the steps:
(§1)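 Cells were kept in drug-free DMEM with 10% FCS for 7 days before assay, then plated at 5000 cells/well for 24 h. Drug at various concentrations was added with a nontoxic fixed level of modulator for 72 h, and the read-out was MTT. IC50 came from fitted curves (≥3 experiments). RR = IC50 of the resistant line / IC50 of the parental line.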

Data set [3] addresses T1, ATP-dependent translocase ABCB1. The data set can be described thus: Inhibition of ABCB1 in human KBV1 cells assessed as potentiation of doxorubicin-induced cytotoxicity by measuring doxorubicin resistance ratio at 1000 nM after 72 hrs by MTT assay relative to parental KB-3-1 cells (reference value: 34). Type of data set: cell-based. Particulars: kbv1, 72 h, 1 µM. An outline of the steps:
as §1

For data set [4] the target is unchanged. As to the kind of experiment: Inhibition of ABCB1 in human NCI-ADR-RES cells assessed as potentiation of doxorubicin-induced cytotoxicity by measuring doxorubicin resistance ratio at 1000 nM after 72 hrs by MTT assay relative to parental OVCAR8 cells (reference value: 46). Type of data set: cell-based. Particulars: ovcar-8, 72 h, 1 µM. An outline of the steps:
as §1

Data set [5] has as its system KB 3-1. The data set can be described thus: Potentiation of colchicine-induced apoptosis in human KB-3-1 cells assessed as late apoptotic cells at 1 uM after 48 hrs by Annexin V-FITC/propidium iodide staining based FACS analysis (reference value: 25.7%). The data set is classed as functional.
Data set [6] deals with KB-V1. The data set can be described thus: Induction of apoptosis in human KBV1 cells assessed as early apoptotic cells at 1 uM after 48 hrs by Annexin V-FITC/propidium iodide staining based FACS analysis (reference value: 5.3%). Type of data set: functional.
Data set [7] addresses T1, ATP-dependent translocase ABCB1. The data set can be described thus: Inhibition of ABCB1 in human NCI-ADR-RES cells assessed as potentiation of vincristine-induced cytotoxicity by measuring vincristine resistance ratio at 1000 nM after 72 hrs by MTT assay relative to parental OVCAR8 cells (reference value: 435). Type of data set: cell-based. Conditions: ovcar-8, 72 h, 1 µM. An outline of the steps: as §1

Data set [8] concerns KB 3-1. As to the kind of experiment: Potentiation of colchicine-induced apoptosis in human KB-3-1 cells assessed as early apoptotic cells at 1 uM after 48 hrs by Annexin V-FITC/propidium iodide staining based FACS analysis (reference value: 30.5%). The data set is classed as functional.
Data set [9] concerns the target T1, ATP-dependent translocase ABCB1. The data set can be described thus: Inhibition of ABCB1 in human KBV1 cells assessed as potentiation of vincristine-induced cytotoxicity by measuring vincristine resistance ratio at 1000 nM after 72 hrs by MTT assay relative to parental KB-3-1 cells (reference value: 356). The data set is classed as cell-based. Conditions: kbv1, 72 h, 1 µM. An outline of the steps:
as §1

The subject of data set [10] is KB 3-1. As to the kind of experiment: Induction of apoptosis in human KB-3-1 cells assessed as late apoptotic cells at 1 uM after 48 hrs by Annexin V-FITC/propidium iodide staining based FACS analysis (reference value: 5.8%). The data set is classed as functional.
In data set [11] the test system is KB-V1. As to the kind of experiment: Induction of apoptosis in human KBV1 cells assessed as late apoptotic cells at 1 uM after 48 hrs by Annexin V-FITC/propidium iodide staining based FACS analysis (reference value: 7.6%). The data set is classed as functional.
Data set [12] relates to KB 3-1. The data set can be described thus: Potentiation of colchicine-induced apoptosis in human KB-3-1 cells assessed as necrotic cells at 1 uM after 48 hrs by Annexin V-FITC/propidium iodide staining based FACS analysis (reference value: 4.9%). Type of data set: functional.
In data set [13] the test system is KB-V1. As to the kind of experiment: Induction of apoptosis in human KBV1 cells assessed as necrotic cells at 1 uM after 48 hrs by Annexin V-FITC/propidium iodide staining based FACS analysis (reference value: 1%). Type of data set: functional.
Data set [14] deals with T1, ATP-dependent translocase ABCB1. The data set can be described thus: Inhibition of human ABCB1 transfected in HEK293 cells assessed as potentiation of doxorubicin-induced cytotoxicity by measuring doxorubicin resistance ratio at 1000 nM after 72 hrs by CCK8 assay relative to parental HEK293 cells (reference value: 96). Type of data set: cell-based. Conditions: hek293, 72 h, 1 µM.

For data set [15], the system named is KB 3-1. The data set can be described thus: Induction of apoptosis in human KB-3-1 cells assessed as viable cells at 1 uM after 48 hrs by Annexin V-FITC/propidium iodide staining based FACS analysis (reference value: 88.4%). The data set is classed as functional. Particulars: KB 3-1, 48 h, read-out: Activity.
The test system of data set [16] is KB 3-1. The data set can be described thus: Induction of apoptosis in human KB-3-1 cells assessed as necrotic cells at 1 uM after 48 hrs by Annexin V-FITC/propidium iodide staining based FACS analysis (reference value: 0.7%). Type of data set: functional.
Data set [17] concerns KB 3-1. As to the kind of experiment: Induction of apoptosis in human KB-3-1 cells assessed as early apoptotic cells at 1 uM after 48 hrs by Annexin V-FITC/propidium iodide staining based FACS analysis (reference value: 5.1%). The data set is classed as functional.
In data set [18] the target is T1, ATP-dependent translocase ABCB1. As to the kind of experiment: Inhibition of ABCB1 in human KBV1 cells assessed as potentiation of colchicine-induced cytotoxicity by measuring colchicine resistance ratio at 1000 nM after 72 hrs by MTT assay relative to parental KB-3-1 cells (reference value: 55). Type of data set: cell-based. Particulars: kbv1, 72 h, 1 µM. In outline: as §1

Data set [19] deals with KB 3-1. The data set can be described thus: Potentiation of colchicine-induced apoptosis in human KB-3-1 cells assessed as viable cells at 1 uM after 48 hrs by Annexin V-FITC/propidium iodide staining based FACS analysis (reference value: 38.9%). The data set is classed as functional. Particulars: KB 3-1, 48 h, read-out: Activity.

SMILES strings stand for the structures.

T1 sequence (P08183 whole entry): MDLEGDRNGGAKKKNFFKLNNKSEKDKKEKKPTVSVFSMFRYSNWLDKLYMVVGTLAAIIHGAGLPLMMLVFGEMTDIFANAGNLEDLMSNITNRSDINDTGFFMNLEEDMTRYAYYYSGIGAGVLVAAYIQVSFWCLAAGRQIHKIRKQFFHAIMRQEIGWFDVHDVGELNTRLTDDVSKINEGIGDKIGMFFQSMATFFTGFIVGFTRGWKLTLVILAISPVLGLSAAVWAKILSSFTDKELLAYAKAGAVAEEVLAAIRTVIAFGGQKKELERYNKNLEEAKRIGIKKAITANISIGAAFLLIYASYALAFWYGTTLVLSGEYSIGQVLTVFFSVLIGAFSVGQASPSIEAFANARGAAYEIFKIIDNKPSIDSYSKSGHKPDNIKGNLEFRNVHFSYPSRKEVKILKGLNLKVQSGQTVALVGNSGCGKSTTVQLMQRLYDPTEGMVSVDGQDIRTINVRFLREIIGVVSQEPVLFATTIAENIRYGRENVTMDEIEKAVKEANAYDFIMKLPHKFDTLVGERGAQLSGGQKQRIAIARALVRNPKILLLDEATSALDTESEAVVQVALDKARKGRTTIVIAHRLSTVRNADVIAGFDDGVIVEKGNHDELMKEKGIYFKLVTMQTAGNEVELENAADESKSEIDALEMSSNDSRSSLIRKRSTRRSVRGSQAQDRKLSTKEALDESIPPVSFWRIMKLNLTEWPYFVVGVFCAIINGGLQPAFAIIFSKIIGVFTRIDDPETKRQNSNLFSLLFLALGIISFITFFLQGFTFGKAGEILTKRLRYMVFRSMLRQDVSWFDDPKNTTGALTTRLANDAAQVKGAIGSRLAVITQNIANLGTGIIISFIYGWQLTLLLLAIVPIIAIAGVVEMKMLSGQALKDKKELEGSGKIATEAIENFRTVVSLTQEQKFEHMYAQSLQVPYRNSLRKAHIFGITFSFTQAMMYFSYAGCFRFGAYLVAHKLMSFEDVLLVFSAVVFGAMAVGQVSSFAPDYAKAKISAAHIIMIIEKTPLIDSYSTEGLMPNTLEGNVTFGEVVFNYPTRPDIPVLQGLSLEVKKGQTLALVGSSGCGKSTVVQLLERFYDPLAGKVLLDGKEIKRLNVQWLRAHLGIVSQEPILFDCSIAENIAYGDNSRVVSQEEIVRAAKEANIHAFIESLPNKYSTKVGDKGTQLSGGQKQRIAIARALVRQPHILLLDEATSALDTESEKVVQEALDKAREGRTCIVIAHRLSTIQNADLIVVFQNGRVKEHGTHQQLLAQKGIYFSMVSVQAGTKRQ

For `COc1ccc2c3c([nH]c2c1)[C@H](C=C(C)C)N1C(=O)[C@@H]2CCCN2C(=O)[C@@H]1C3`, in the data set on HEK293, the Ratio was determined as 7.
Regarding `COc1cc2c(cc1OC)CN(CCc1ccc(NC(=O)c3cc(OC)c(OC)cc3NC(=O)c3cnc4ccccc4c3)cc1)CC2` [TARIQUIDAR], the results for the viability at 1 µM in the data set with KB-V1 [1], with KB 3-1 [15] and in the data set with KB 3-1 [19] were 91.1%, 92.1% and 37.2%, respectively. Besides, the Ratio in [2] is reported as 1; in data set [3], 1; in data set [4], 3; in data set [7] it was 4; in [9] it was 1; in data set [14] it was 5. In [18], the Ratio was found to be 1. The Activity is given as 27% with KB 3-1 [5]; 3.5% with KB-V1 [6]; 30.2% in the data set with KB 3-1 [8]; 4.4% in the data set with KB 3-1 [10]; 5.2% with KB-V1 [11]; 5.6% in the data set with KB 3-1 [12]. The values for the Activity in the data set with KB-V1 [13], in the data set with KB 3-1 [16] and in the data set with KB 3-1 [17] were 0.2%, 0.2% and 3.3%, respectively.
